Assay [1] deals with Ca-Ski. Kind of assay: Antiproliferative activity against human CaSki cells assessed as reduction in cell viability after 48 hrs by CellTiter-Glo assay. Type of assay: functional, cell-based. The procedure, abridged: (§1)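 ATP-based luminescent viability readout. Cells were grown in DMEM with 10% FBS, 2 mM L-glutamine and penicillin-streptomycin at 37 °C, 5% CO2. 2 × 10^4 cells/well were seeded, then exposed the next day to 0–40 μM for 24, 48 or 72 h. % viability = 100 × treated/control. IC50 was fitted from a sigmoid dose-response curve. Run at least three times in quadruplicate; mean ± SEM.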

The subject of assay [2] is Ca-Ski. Description: Inhibition of colony formation in human CaSki cells at 2 to 4 uM afer 1 week by crystal violet staining based assay. Type of assay: functional, cell-based. The method in brief:
(§2)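 Cells were grown in DMEM with 10% FBS, seeded at 1 × 10^3 cells/ml in six-well plates, incubated overnight, then exposed to 2 or 4 μM at 37 °C under 5% CO2 for one week. Colonies were fixed with 4% paraformaldehyde, stained with 0.5% crystal violet and photographed.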

Assay [3] relates to Ca-Ski. Kind of assay: Cell cycle arrest in human CaSki cells assessed as accumulation at G2/M phase at 4 uM after 48 hrs by propidium iodide staining based flow cytometric analysis (reference value: 29.5%). It is filed as functional. The method in brief: (§3)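 Cells in DMEM/10% FBS at 37 °C, 5% CO2 were given 4 μM for 24, 48 or 72 h, with DMSO as control. After trypsinization they were fixed in chilled 70% ethanol on ice for 30 min, treated with RNase A (1 mg/mL) for 30 min at room temperature, and stained with PI (20 μg/mL). At least 10 000 events were read by flow cytometry to give sub-G1, G0/G1, S and G2/M fractions; mean ± SEM.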

In assay [4] the test system is HeLa. Kind of assay: Induction of apoptosis in human HeLa cells assessed as late apoptotic cells at 4 uM after 48 hrs by Annexin V-FITC/PI double staining based flow cytometric analysis (reference value: 4.4%). It is filed as functional.
Assay [5] relates to HeLa. Description: Cell cycle arrest in human HeLa cells assessed as accumulation at Sub G1 phase at 4 uM after 24 hrs by propidium iodide staining based flow cytometric analysis (reference value: 2.2%). It is filed as functional. The procedure, abridged:
as §3

Assay [6] relates to HeLa. Description: Induction of apoptosis in human HeLa cells assessed as early apoptotic cells at 4 uM after 48 hrs by Annexin V-FITC/PI double staining based flow cytometric analysis (reference value: 10.7%). Type of assay: functional.
Assay [7] concerns the target Casein kinase II subunit alpha (Homo sapiens) (UniProt P68400). Description: Inhibition of CK2alpha in human C33A cells at 2 to 4 uM after 48 hrs by Western blot analysis. It is filed as cell-based. The following applies: C-33-A. The method in brief:
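Cells were seeded at 1 × 10^6 per 100 mm dish and treated next day with 2 or 4 μM for 48 h. They were trypsinised, PBS-washed and lysed in RIPA with protease inhibitors. Equal protein was run on SDS-PAGE and transferred to PVDF. Primary antibodies were used at 1:500, with BSA 3% for blocking and antibodies for CK2α, Rb and pRb, otherwise 5% milk in TBST. HRP secondary at 1:2000, chemiluminescence detection.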

Assay [8] deals with Ca-Ski. Description: Antiproliferative activity against human CaSki cells assessed as reduction in cell viability after 72 hrs by CellTiter-Glo assay. Type of assay: functional, cell-based. The procedure, abridged: as §1
In assay [9] the test system is C-33-A. Kind of assay: Induction of apoptosis in human C33A cells assessed as necrotic cells at 4 uM after 48 hrs by Annexin V-FITC/PI double staining based flow cytometric analysis (reference value: 1.9%). Type of assay: functional.
The test system of assay [10] is HeLa. Kind of assay: Cell cycle arrest in human HeLa cells assessed as accumulation at G2/M phase at 4 uM after 72 hrs by propidium iodide staining based flow cytometric analysis (reference value: 12.6%). Type of assay: functional. The procedure, abridged: as §3
For assay [11], the system named is Ca-Ski. Kind of assay: Cell cycle arrest in human CaSki cells assessed as increase in accumulation at G0/G1 phase at 4 uM incubated for 24 hrs by propidium iodide staining based flow cytometric analysis. It is filed as functional. The method in brief: as §3
Assay [12] deals with C-33-A. Description: Induction of apoptosis in human C33A cells assessed as necrotic cells at 4 uM after 24 hrs by Annexin V-FITC/PI double staining based flow cytometric analysis. It is filed as functional.
Assay [13] relates to SiHa. Description: Cell cycle arrest in human SiHa cells assessed as accumulation at G0/G1 phase at 4 uM after 24 hrs by propidium iodide staining based flow cytometric analysis (reference value: 69.9%). It is filed as functional. The method in brief: as §3
For assay [14], the system named is HeLa. Kind of assay: Cell cycle arrest in human HeLa cells assessed as accumulation at G0/G1 phase at 4 uM after 24 hrs by propidium iodide staining based flow cytometric analysis (reference value: 69.4%). Type of assay: functional. The method in brief: as §3
For assay [15], the system named is Ca-Ski. Kind of assay: Induction of apoptosis in human CaSki cells assessed as viable cells at 4 uM after 48 hrs by Annexin V-FITC/PI double staining based flow cytometric analysis (reference value: 81.6%). The following applies: read-out: Activity. Type of assay: functional.
In assay [16] the test system is SiHa. Kind of assay: Induction of apoptosis in human SiHa cells assessed as early apoptotic cells at 4 uM after 48 hrs by Annexin V-FITC/PI double staining based flow cytometric analysis (reference value: 2.4%). It is filed as functional.
Assay [17] relates to C-33-A. Kind of assay: Cell cycle arrest in human C33A cells assessed as accumulation at G2/M phase at 4 uM after 24 hrs by propidium iodide staining based flow cytometric analysis (reference value: 26.2%). Type of assay: functional. The method in brief:
as §3

Assay [18] deals with C-33-A. Kind of assay: Cell cycle arrest in human C33A cells assessed as accumulation at Sub G1 phase at 4 uM after 48 hrs by propidium iodide staining based flow cytometric analysis (reference value: 0.8%). It is filed as functional. The method in brief:
as §3

Assay [19] relates to C-33-A. Kind of assay: Inhibition of colony formation in human C33A cells at 2 to 4 uM afer 1 week by crystal violet staining based assay. Type of assay: functional, cell-based. The procedure, abridged: as §2
For assay [20], the system named is HeLa. Kind of assay: Antiproliferative activity against human HeLa cells assessed as reduction in cell viability after 72 hrs by CellTiter-Glo assay. Type of assay: functional, cell-based. The method in brief: as §1
Assay [21] has as its system SiHa. Description: Induction of apoptosis in human SiHa cells assessed as apoptotic cells at 4 uM after 48 hrs by Annexin V-FITC/PI double staining based flow cytometric analysis (reference value: 6.4%). Type of assay: functional.
Assay [22] concerns C-33-A. Description: Cell cycle arrest in human C33A cells assessed as accumulation at G2/M phase at 4 uM after 72 hrs by propidium iodide staining based flow cytometric analysis (reference value: 25.2%). It is filed as functional. The procedure, abridged: as §3
In assay [23] the target is T1, Homeobox protein SIX1 (Homo sapiens) (UniProt Q15475).
T1 sequence (whole entry): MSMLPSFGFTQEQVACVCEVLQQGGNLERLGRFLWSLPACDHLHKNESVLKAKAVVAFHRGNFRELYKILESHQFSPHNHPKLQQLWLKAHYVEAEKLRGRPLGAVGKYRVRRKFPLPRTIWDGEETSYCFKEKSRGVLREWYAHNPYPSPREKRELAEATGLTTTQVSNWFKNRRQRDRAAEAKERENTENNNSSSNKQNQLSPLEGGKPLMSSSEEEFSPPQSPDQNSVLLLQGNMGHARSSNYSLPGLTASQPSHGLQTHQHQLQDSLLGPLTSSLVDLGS
Kind of assay: Potency index, ratio for inhibition activity of apigenin to test compound for inhibition of SIX1 in human HeLa cells after 48 hrs by Western blot analysis. Type of assay: cell-based. The procedure, abridged: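 Cells plated at 1 × 10^6 per 100 mm dish and treated next day for 48 h with test compound (2 or 4 μM) or apigenin (10, 20 or 40 μM). RIPA lysates with protease inhibitors; equal protein loaded for SDS-PAGE, then PVDF transfer. Blocked in 5% milk/TBST (3% BSA for CK2α); anti-SIX1 or anti-CK2α 1:500, HRP secondary 1:2000; chemiluminescent detection.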

This is an account of results in ChEMBL document CHEMBL4602675, “The Marine Natural Product Manzamine A Inhibits Cervical Cancer by Targeting the SIX1 Protein” (J Nat Prod, 2020).

Active and inactive are the calls of the source. No cut-off for these calls is given here.

Casein kinase II subunit alpha (Homo sapiens), sequence (P68400 whole entry, looked up): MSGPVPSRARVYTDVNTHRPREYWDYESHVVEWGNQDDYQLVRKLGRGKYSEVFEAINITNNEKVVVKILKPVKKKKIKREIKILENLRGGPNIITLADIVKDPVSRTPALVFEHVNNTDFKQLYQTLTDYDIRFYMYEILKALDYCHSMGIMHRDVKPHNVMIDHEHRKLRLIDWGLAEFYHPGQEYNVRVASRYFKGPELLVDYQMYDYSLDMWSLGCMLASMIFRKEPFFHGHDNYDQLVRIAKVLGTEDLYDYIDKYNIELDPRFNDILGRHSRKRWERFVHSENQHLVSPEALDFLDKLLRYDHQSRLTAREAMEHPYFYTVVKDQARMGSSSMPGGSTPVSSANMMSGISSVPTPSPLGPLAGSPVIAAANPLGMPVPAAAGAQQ

As to `O[C@]12C=C(c3nccc4c3[nH]c3ccccc34)[C@@H]3CCN(CCCC/C=C\CC1)C[C@@]31C[C@@H]3/C=C\CCCCN3[C@H]12` [MANZAMINE A], the IC50 is 19.9 µM in the assay with Ca-Ski [1], 9.4 µM with Ca-Ski [8] and 5.3 µM in the assay on HeLa [20]. In addition, the inhibition result (in the assay on Ca-Ski [2]; in [7]; with C-33-A [19]) was “Active” each time. For the same compound, the Activity was determined as 10.1% in the assay with Ca-Ski [3]; 14.1% with HeLa [4]; 2.1% with HeLa [5]; 59% in the assay with HeLa [6]; 11.1% in the assay with C-33-A [9]; 16.2% with HeLa [10]. Moreover, the Activity stood at 6.3% in the assay with C-33-A [12]; 85.3% in the assay with SiHa [13]; 74.7% with HeLa [14]; 27% in the assay on SiHa [16]; 24.6% in the assay with C-33-A [17]; 19.2% in the assay with C-33-A [18]. Further, the Activity in the assay with SiHa [21] turned out to be 33.6%; with C-33-A [22], 19.3%. The “fold change (FC)” value in the assay on Ca-Ski [11] was determined as 1.4. Further, the viability at 4 µM in the assay with Ca-Ski [15] amounted to 76.9%. Further, the Ratio in [23] turned out to be 10.
